Data on five molecules can be found in publication PMC3822625 (Journal of Cellular and Molecular Medicine, 2010).

The structures appear in SMILES notation.

Series [1] relates to Tg(fli1:EGFP) zebrafish embryos. Kind of series: Zebrafish embryo in vivo angiogenesis assay.
The target in another series is P-gp (Homo sapiens, UniProt P08183). As to the kind of experiment: Calcein-AM assay by flow cytometry in CEM/ADR5000 cells. The note with it: CCRF-CEM and CEM/ADR5000 cells, result in words.
Series [2] addresses P-gp expressed in porcine capillaries (Sus scrofa, UniProt K7GMM7). As to the kind of experiment: NBD-CSA transport in porcine brain capillaries. The series is classed as cell-based. The note with it: confocal microscopy, result in words. The method, boiled down:
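Porcine brain capillaries incubated with test compound and the fluorescent P-gp substrate NBD-CSA. Transport into the capillary lumen imaged by confocal microscopy (transmitted light, fluorescence, overlay) and quantified by fluorospectrometry. Negative-control capillaries stained with NBD-CSA only, same time course.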

Sequence of P-gp (P08183 whole entry): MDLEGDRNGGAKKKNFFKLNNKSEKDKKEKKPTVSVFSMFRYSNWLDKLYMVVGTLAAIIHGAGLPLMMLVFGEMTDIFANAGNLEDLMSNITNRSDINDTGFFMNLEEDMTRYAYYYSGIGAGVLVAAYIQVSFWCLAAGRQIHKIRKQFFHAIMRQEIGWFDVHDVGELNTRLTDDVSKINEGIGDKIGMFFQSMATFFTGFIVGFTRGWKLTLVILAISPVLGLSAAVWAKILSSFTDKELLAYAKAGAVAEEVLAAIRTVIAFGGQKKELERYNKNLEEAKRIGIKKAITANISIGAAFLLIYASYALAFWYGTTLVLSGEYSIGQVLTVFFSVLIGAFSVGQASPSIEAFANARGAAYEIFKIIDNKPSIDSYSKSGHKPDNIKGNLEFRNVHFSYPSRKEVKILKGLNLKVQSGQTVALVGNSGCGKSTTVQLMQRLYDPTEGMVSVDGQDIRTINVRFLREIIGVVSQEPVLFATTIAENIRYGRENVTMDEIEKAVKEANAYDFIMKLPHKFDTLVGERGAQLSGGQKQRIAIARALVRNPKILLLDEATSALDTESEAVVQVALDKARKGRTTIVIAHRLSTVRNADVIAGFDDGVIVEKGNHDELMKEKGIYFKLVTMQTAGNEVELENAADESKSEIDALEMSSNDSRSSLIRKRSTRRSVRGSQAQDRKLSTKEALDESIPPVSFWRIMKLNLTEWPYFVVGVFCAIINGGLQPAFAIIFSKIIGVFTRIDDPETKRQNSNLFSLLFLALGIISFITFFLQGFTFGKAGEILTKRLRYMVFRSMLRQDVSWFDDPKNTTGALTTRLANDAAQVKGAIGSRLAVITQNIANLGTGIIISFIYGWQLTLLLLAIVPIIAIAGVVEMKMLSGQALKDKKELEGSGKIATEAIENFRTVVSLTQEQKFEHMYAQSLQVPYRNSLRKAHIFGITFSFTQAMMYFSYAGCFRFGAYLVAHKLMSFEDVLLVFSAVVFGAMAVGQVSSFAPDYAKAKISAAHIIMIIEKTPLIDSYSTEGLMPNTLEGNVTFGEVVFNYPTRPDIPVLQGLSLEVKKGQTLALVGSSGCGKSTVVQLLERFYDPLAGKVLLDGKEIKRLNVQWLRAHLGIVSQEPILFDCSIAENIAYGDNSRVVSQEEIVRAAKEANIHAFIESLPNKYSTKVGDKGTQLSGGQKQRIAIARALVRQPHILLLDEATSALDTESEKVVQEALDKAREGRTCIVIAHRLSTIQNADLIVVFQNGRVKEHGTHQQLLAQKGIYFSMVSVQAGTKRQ
Sequence of P-gp expressed in porcine capillaries (K7GMM7 1-1248): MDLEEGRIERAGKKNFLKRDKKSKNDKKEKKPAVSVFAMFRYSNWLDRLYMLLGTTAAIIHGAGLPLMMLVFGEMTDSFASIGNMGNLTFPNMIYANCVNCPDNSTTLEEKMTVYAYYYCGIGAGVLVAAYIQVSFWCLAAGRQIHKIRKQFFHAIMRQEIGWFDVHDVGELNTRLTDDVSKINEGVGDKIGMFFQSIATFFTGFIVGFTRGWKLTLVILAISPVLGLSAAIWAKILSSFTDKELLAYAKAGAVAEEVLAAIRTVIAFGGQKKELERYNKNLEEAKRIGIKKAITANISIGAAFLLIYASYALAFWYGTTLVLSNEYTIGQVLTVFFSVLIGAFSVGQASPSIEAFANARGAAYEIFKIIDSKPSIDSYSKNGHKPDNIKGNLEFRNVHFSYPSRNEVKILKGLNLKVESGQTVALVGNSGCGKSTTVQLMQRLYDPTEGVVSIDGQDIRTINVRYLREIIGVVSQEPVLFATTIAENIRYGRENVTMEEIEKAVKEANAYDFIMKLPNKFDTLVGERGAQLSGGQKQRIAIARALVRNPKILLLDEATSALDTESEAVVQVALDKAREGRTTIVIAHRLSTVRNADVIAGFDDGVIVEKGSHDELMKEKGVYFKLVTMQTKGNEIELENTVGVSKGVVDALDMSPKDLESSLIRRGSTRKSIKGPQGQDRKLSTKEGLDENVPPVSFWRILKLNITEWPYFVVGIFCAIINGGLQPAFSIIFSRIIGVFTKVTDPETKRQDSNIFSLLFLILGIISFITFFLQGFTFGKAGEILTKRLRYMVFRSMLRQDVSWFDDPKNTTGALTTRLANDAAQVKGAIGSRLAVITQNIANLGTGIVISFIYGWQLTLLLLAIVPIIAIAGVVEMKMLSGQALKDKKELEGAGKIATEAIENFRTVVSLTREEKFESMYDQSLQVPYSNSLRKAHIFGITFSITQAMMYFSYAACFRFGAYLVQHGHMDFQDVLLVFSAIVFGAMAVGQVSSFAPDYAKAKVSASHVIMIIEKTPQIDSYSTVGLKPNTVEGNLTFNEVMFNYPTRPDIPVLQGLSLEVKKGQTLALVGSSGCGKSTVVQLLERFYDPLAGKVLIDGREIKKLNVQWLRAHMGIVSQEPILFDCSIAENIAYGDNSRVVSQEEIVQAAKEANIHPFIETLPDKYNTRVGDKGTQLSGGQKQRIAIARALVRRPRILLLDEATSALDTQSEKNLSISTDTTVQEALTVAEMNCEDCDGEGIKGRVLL

`Cc1cc(C)c(/C=C2\C(=O)Nc3ccccc32)[nH]1` [SU5416]: in series [1] (10 μg/ml, 28 hpf, result in words), the “Formation of ISVs at 28 hpf” value is reported as “completely blocked formation of ISVs”. Besides, the “ISV sprouting at 48 hpf” value in series [1] (10 μg/ml, 48 hpf, compared to control embryos, result in words) is recorded as “sprouted only minimally”. In addition, in series [1] (10 μg/ml, result in words), the Heart rate entry is on record as “not affected” and the Oedema result is on record as “rarely observed”.

Turning to `CC1=CO[C@@H]2O[C@@]3(C)CC[C@H]4[C@H](C)CC[C@@H]1[C@@]24OO3` [Compound 4, anhydrodihydroartemisinin], the “Dead = number of dead embryos up to 48 hpf” value in series [1] (50 μg/ml, N=10 embryos) came to 2; in series [1] (75 μg/ml, N=10 embryos), 5.

With `C[C@@H]1CC[C@H]2[C@@H](C)C(=O)O[C@@H]3O[C@@]4(C)CC[C@@H]1[C@]32OO4` [Compound 1, artemisinin], the “P-gp inhibition (calcein accumulation)” value on P-gp is listed as “do not act as P-gp inhibitors”.

Consider `C/C=C/C[C@@H](C)C(=O)[C@H]1C(=O)N[C@@H](C(C)C)C(=O)N(C)CC(=O)N(C)[C@@H](CC(C)C)C(=O)N[C@@H](C(C)C)C(=O)N(C)[C@@H](CC(C)C)C(=O)N[C@@H](C)C(=O)N[C@H](C)C(=O)N(C)[C@@H](CC(C)C)C(=O)N(C)[C@@H](CC(C)C)C(=O)N(C)[C@@H](C(C)C)C(=O)N1C` [PSC-833], for which the “Inhibition of luminal P-gp (NBD-CSA transport)” value in series [2] is reported as “inhibited”.

As to `C[C@H]1[C@H](OC(=O)CCC(=O)O)O[C@@H]2O[C@@]3(C)CC[C@H]4[C@H](C)CC[C@@H]1[C@@]24OO3` [Artesunate, artesunate], at P-gp, the “P-gp inhibition (calcein accumulation)” value was “do not act as P-gp inhibitors”. The “Dead = number of dead embryos up to 48 hpf” value in series [1] (25 μg/ml, N=20 embryos) is on record as 1; in series [1] (50 μg/ml, N=20 embryos), 1; in series [1] (100 μg/ml, N=20 embryos), 1; in series [1] (200 μg/ml, N=10 embryos), 1. The Anti-angiogenic effect entry in series [1] (overall assessment over the dose range, result in words) is on record as “dose-dependent anti-angiogenic effects”.
